One data set relates to K562. The data set can be described thus: Growth inhibition of human K562 cells expressing p210Bcr/Abl after 96 hrs by trypan blue exclusion assay. The class given is functional, cell-based. The settings on record: K562, 96 h. A digest of the protocol: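 K562 cells were kept in RPMI with 10% FBS and penicillin–streptomycin at 37 °C under 5% CO2. Cells were seeded at 1 × 10^5 cells/mL with a range of compound concentrations, using DMSO as the negative control. After 96 h, viability was counted by Trypan blue exclusion and expressed as percent of DMSO control to derive GI50.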

The target in data set [1] is T1, Bcr/Abl fusion protein (Homo sapiens, UniProt P00519). The data set can be described thus: Inhibition of BCR/ABL p210 autophosphorylation in human K562 cells after 2 hrs by Western blot analysis. The class given is cell-based.
T1 sequence (P00519 whole entry, the tested form may be a part): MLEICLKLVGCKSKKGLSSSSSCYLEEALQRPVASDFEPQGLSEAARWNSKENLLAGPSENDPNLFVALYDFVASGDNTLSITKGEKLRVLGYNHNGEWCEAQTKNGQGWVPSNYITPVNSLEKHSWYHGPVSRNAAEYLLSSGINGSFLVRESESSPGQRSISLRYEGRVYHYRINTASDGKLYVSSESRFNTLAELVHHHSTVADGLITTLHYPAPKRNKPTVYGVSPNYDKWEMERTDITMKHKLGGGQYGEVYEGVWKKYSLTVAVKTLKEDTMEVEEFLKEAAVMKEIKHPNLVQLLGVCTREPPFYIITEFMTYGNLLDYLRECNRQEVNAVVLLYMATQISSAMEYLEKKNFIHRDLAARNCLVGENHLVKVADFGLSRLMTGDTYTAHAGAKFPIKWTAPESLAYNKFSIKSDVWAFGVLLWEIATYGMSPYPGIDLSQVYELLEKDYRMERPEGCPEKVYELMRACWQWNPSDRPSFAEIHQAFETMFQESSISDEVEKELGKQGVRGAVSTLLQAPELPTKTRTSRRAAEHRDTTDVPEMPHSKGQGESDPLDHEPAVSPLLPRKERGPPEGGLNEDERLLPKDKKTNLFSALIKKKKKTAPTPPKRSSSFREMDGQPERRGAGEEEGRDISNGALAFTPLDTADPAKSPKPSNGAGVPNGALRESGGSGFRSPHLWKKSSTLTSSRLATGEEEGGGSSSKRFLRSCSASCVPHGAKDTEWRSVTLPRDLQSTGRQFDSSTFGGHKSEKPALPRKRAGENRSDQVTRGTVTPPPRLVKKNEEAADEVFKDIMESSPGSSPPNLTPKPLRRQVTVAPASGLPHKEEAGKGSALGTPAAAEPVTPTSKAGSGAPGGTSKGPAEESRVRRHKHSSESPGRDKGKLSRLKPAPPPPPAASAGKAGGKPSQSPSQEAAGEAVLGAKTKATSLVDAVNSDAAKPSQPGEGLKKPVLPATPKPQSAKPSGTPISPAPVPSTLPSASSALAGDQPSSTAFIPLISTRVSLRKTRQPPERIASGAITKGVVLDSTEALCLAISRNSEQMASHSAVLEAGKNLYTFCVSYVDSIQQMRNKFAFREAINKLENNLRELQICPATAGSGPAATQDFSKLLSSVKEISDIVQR
T1 sequence (P11274 whole entry, further chain, the tested form may be a part): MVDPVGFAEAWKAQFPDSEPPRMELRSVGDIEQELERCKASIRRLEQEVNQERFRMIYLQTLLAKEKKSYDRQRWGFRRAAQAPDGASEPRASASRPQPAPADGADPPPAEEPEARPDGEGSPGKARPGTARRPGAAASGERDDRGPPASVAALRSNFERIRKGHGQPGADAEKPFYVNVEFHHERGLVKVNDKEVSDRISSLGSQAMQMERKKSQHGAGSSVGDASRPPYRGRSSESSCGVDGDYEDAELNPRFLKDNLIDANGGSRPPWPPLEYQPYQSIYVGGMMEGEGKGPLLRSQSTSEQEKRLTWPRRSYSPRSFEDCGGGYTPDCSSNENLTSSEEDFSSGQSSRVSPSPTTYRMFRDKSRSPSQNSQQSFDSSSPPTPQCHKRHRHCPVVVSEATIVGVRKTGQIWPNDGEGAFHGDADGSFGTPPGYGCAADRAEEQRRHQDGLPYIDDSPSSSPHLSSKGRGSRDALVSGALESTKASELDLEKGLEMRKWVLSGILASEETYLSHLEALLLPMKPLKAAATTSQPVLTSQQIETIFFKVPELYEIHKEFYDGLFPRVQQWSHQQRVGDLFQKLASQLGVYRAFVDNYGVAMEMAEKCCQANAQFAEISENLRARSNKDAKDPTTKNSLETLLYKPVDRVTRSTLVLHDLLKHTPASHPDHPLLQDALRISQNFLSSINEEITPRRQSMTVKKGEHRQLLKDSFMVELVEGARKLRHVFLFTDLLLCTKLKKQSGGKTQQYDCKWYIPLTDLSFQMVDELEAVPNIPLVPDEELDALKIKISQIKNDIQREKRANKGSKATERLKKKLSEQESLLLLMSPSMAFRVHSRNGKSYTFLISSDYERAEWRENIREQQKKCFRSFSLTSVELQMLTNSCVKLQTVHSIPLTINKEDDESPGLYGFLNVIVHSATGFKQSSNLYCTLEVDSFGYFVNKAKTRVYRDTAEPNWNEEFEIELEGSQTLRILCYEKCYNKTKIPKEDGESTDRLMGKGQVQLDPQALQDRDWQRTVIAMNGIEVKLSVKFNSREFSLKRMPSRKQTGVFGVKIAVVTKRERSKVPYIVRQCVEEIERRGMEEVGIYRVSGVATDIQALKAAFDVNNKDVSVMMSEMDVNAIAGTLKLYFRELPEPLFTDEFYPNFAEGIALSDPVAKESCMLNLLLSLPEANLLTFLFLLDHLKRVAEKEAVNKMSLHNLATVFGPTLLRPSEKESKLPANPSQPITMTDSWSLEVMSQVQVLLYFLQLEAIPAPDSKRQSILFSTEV
A short description of data set [2]: Aqueous solubility of the compound. The class given is physicochemical. As to conditions: buffer.
In data set [3] the target is Bcr/Abl fusion protein (Homo sapiens) (UniProt P00519+P11274). The data set can be described thus: Inhibition of BCR/ABL p210 autophosphorylation in human K562 cells at 0.2 to 10 uM after 2 hrs by Western blot analysis. It counts as cell-based. A digest of the protocol: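 Exponentially growing K562 cells were treated for 2 h with rising compound concentrations, diluted from 10 mM DMSO stocks via 1000× DMSO working stocks, or with DMSO vehicle. Lysates were run on 10% SDS–PAGE. Blots were probed sequentially for phospho-BCR-ABL and total BCR-ABL, detected with infrared-dye secondaries, and quantified by densitometry. The phospho signal was normalized to total, with % inhibition relative to vehicle.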
Bcr/Abl fusion protein (Homo sapiens), sequence (P00519 whole entry, looked up, the tested form may be a part): as the sequence (P00519 whole entry, the tested form may be a part) above
Bcr/Abl fusion protein (Homo sapiens), sequence (P11274 whole entry, looked up, the tested form may be a part): as the sequence (P11274 whole entry, further chain, the tested form may be a part) above
Background: A western blot detects proteins with antibodies after separation by electrophoresis.

The subject of a further data set is DU-145. The data set can be described thus: Growth inhibition of human DU145 cells after 96 hrs by trypan blue exclusion assay. It counts as functional. As to conditions: DU-145, 96 h.
Data set [4] can be described thus: Aqueous solubility of the compound.
Data set [5] deals with T1, Bcr/Abl fusion protein. The data set can be described thus: Inhibition of Bcr-Abl after 20 mins by autoradiography. The class given is protein assay. A digest of the protocol: (§1)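 Kinase reactions were started by adding 1 µg recombinant substrate with unlabelled and 32P-labelled ATP. They ran 20 min at 30 °C and were stopped with 2× Laemmli buffer, then boiled 2 min and resolved on 12% SDS–PAGE. Substrate phosphorylation bands on autoradiograms were quantified by densitometry and plotted against log drug concentration. IC50 came from sigmoidal variable-slope nonlinear regression.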

Data set [6] concerns the target Tyrosine-protein kinase Lyn (Homo sapiens, UniProt P07948). The data set can be described thus: Inhibition of GST-tagged recombinant LynB after 20 mins by autoradiography. The method in brief:
as §1

Data set [7] has as its target Proto-oncogene tyrosine-protein kinase Src (Homo sapiens, UniProt P12931). As to the kind of experiment: Inhibition of GST-tagged recombinant Src after 20 mins by autoradiography. A digest of the protocol:
as §1

In data set [8] the target is Receptor tyrosine-protein kinase erbB-2 (Homo sapiens, UniProt P04626). As to the kind of experiment: Inhibition of ErbB2 by immunoprecipitation assay.
The target of data set [9] is Epidermal growth factor receptor (Homo sapiens, UniProt P00533). The data set can be described thus: Inhibition of EGFR by immunoprecipitation assay.
Epidermal growth factor receptor, sequence (P00533 whole entry): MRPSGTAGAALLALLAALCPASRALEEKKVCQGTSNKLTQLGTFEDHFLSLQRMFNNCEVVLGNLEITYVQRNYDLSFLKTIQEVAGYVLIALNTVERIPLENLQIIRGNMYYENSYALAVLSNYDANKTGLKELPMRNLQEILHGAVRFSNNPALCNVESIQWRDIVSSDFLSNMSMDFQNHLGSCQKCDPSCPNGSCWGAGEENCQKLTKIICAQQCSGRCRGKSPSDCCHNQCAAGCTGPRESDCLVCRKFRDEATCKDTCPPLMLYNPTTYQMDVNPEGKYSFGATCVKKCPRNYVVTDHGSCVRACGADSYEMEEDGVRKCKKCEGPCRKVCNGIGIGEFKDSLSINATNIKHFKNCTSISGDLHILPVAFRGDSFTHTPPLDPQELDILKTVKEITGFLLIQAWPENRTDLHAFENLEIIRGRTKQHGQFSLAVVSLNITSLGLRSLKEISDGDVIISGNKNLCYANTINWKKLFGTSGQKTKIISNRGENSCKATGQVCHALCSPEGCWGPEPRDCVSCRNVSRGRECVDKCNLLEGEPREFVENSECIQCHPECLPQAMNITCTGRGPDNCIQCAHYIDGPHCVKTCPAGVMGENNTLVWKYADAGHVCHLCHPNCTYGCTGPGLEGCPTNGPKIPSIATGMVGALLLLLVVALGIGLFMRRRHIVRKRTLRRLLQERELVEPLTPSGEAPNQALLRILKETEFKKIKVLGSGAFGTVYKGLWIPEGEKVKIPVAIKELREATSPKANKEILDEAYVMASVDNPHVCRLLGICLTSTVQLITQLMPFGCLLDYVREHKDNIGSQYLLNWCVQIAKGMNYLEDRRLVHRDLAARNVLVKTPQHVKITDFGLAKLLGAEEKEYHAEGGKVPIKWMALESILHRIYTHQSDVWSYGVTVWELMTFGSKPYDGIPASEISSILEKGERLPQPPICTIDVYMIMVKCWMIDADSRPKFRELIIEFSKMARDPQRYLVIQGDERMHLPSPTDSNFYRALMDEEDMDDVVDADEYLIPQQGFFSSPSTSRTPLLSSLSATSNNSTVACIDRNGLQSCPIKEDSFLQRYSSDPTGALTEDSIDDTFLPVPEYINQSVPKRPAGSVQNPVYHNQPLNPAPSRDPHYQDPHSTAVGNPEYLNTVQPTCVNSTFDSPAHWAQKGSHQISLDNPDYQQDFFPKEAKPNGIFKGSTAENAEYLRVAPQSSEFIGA
The target of data set [10] is Serine/threonine-protein kinase PLK1 (Homo sapiens, UniProt P53350). As to the kind of experiment: Inhibition of GST-tagged recombinant PLK1 after 20 mins by autoradiography. A digest of the protocol: as §1
Serine/threonine-protein kinase PLK1, sequence (P53350 whole entry): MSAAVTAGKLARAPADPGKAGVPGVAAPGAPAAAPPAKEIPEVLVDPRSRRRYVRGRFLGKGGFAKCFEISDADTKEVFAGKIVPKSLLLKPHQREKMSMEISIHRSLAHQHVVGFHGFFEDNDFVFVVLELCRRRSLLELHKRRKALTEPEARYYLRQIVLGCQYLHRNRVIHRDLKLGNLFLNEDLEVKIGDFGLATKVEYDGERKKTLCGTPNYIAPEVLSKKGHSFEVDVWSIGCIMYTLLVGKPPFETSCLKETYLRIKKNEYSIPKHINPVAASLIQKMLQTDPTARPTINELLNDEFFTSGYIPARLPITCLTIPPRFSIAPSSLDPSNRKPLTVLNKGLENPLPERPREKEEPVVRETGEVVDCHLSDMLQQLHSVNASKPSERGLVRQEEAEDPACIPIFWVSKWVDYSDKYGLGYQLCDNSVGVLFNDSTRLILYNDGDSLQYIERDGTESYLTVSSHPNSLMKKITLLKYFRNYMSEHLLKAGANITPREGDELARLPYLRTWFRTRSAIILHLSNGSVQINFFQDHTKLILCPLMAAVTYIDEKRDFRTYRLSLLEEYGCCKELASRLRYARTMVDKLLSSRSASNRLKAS
Data set [11] has as its target Cyclin-dependent kinase 1 (Homo sapiens, UniProt P06493). The data set can be described thus: Inhibition of GST-tagged recombinant CDK1 after 20 mins by autoradiography. The method in brief: as §1

Calls of active or inactive are those of the source. The calls are words filed in the database; no cut-off is given here. A value given as a limit tells only on which side of the number the result lay.

Cyclin-dependent kinase 1, sequence (P06493 whole entry): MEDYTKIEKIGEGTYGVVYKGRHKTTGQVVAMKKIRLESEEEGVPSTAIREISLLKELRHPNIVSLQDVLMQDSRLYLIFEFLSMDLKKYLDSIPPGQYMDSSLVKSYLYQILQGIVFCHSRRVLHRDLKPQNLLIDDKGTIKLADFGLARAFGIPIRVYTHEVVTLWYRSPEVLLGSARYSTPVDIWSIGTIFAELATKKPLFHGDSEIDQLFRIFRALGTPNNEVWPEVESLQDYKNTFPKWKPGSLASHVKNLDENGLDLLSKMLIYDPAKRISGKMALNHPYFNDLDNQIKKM

By IC50 is commonly meant the midpoint of a concentration-inhibition curve. By solubility is commonly meant how much of the substance goes into solution per volume. A higher solubility goes with much dissolved substance. On to `COC(=O)c1ccc(C(=O)/C(=C\c2ccc(F)c([N+](=O)[O-])c2)SCc2ccc(Br)cc2)cc1`, for which the IC50 was found to be 300 nM in the data set with K562 and 750 nM at Bcr/Abl fusion protein [1]. The same molecule came in with a solubility in data set [2] below 1000 µg/mL. Moreover, the inhibition result in data set [3] is “Active”.
One may read the GI50 as the concentration at which growth is held to half of that of the control. Low values mean more potent growth inhibition, high ones less potent growth inhibition. Turning to `O=C(/C(=C\c1ccc(F)c([N+](=O)[O-])c1)SCc1ccc(Br)cc1)c1ccc(C(=O)N2CCN(CCO)CC2)cc1`, the GI50 in the data set on K562 is below 250 nM; in the data set on DU-145 it was 750 nM. Further, the IC50 in the data set with K562 and on Bcr/Abl fusion protein [1] was 500 nM in each case. Besides, the solubility in [2] and in data set [4] was above 10000 µg/mL each time. In addition, the inhibition result in [3] was “Active”.
Turning to `O=C(/C(=C\c1ccc(F)c([N+](=O)[O-])c1)SCc1ccc(F)cc1)c1ccc(C(=O)N2CCN(CCO)CC2)cc1`, the IC50 in the data set on K562 and against Bcr/Abl fusion protein [1] was 500 nM in each case. Further, the solubility in [2] and in data set [4] was above 10000 µg/mL throughout. Besides, in [3], the inhibition result is “Active”.
For `O=C(O)c1ccc(C(=O)/C(=C\c2ccc(F)c([N+](=O)[O-])c2)SCc2ccc(Br)cc2)cc1`, the GI50 was below 1000 nM in the data set on K562 and 1000 nM in the data set with DU-145. Moreover, the IC50 with K562 is 300 nM; on Bcr/Abl fusion protein [1], 500 nM; at Bcr/Abl fusion protein [5] it was 750 nM; in data set [6], 17 µM; in data set [7], 13.2 µM; in data set [8], above 10 µM. In addition, the IC50 is above 20 µM in [9], above 50 µM in data set [10] and above 50 µM in data set [11]. This molecule had a solubility in data set [2] below 1000 µg/mL. Moreover, the inhibition result in data set [3] is “Active”.
Regarding `CN1CCN(CCNC(=O)c2ccc(C(=O)/C(=C\c3ccc(F)c([N+](=O)[O-])c3)SCc3ccc(Br)cc3)cc2)CC1`, the GI50 with K562 and in the data set with DU-145 was 1000 nM in each case. The IC50 in the data set on K562 and against Bcr/Abl fusion protein [1] was 2500 nM each time. Further, the solubility in [2] and in [4] was above 10000 µg/mL throughout. Further, the inhibition result in [3] is “Active”.
Regarding `O=C(O)c1ccc(C(=O)/C(=C\c2ccc(O)c(Br)c2)SCc2ccc(Br)cc2)cc1`, the GI50 with K562 and in the data set on DU-145 was 25000 nM throughout. Further, the values for the IC50 in the data set on K562 and on Bcr/Abl fusion protein [1] were 35000 nM and above 20000 nM, respectively. In addition, the solubility in data set [2] was below 1000 µg/mL.
For the molecule `O=C(O)c1ccc(C(=O)/C(=C\c2ccc(F)c([N+](=O)[O-])c2)SCc2ccc(C(F)(F)F)cc2)cc1`, the GI50 is below 1000 nM in the data set on K562 and 1000 nM with DU-145. Also, the IC50 in the data set on K562 is 400 nM; at Bcr/Abl fusion protein [1], 200 nM. In data set [2], this molecule came in with a solubility below 1000 µg/mL. The inhibition entry in [3] is “Active”.
Regarding `CCN(CC)CCNC(=O)c1ccc(C(=O)/C(=C\c2ccc(F)c([N+](=O)[O-])c2)SCc2ccc(Br)cc2)cc1`, the IC50 in the data set with K562 and against Bcr/Abl fusion protein [1] was 500 nM throughout. Further, the solubility in data set [2] and in [4] was above 10000 µg/mL throughout.
With `O=C(O)c1ccc(C(=O)/C(=C\c2ccc(F)c([N+](=O)[O-])c2)SCc2ccc(F)cc2)cc1`, the GI50 in the data set on K562 was below 1000 nM; in the data set on DU-145, 1000 nM. The IC50 was determined as 400 nM with K562 and 2500 nM on Bcr/Abl fusion protein [1]. This molecule returned a solubility in data set [2] below 1000 µg/mL.
On to `O=C(O)c1ccc(C(=O)/C(=C\c2ccc(Br)c([N+](=O)[O-])c2)SCc2ccc(Br)cc2)cc1`, for which the values for the GI50 in the data set on K562 and with DU-145 were below 1000 nM and 1000 nM, respectively. The IC50 with K562 was determined as 900 nM; against Bcr/Abl fusion protein [1], 10000 nM. The molecule further displayed a solubility in data set [2] below 1000 µg/mL.
Turning to `Cc1ccc(CS/C(=C/c2ccc(F)c([N+](=O)[O-])c2)C(=O)c2ccc(C(=O)O)cc2)cc1`, the GI50 in the data set with K562 was below 1000 nM; with DU-145 it was 1000 nM. Moreover, the IC50 came out at 300 nM in the data set on K562 and 2500 nM on Bcr/Abl fusion protein [1]. Besides, the solubility in data set [2] was below 1000 µg/mL.
`O=C(O)c1ccc(C(=O)/C(=C\c2ccc(Cl)c([N+](=O)[O-])c2)S(=O)(=O)Cc2ccc(Br)cc2)cc1`: the GI50 in the data set on K562 and in the data set with DU-145 was 25000 nM in each case. Besides, the values for the IC50 with K562 and on Bcr/Abl fusion protein [1] were 25000 nM and above 20000 nM, respectively. In [2], the solubility is below 1000 µg/mL.
Turning to `O=C(O)c1ccc(C(=O)/C(=C\c2ccc(O)c([N+](=O)[O-])c2)SCc2ccc(Br)cc2)cc1`, the GI50 in the data set on K562 and with DU-145 was 50000 nM in each case. Further, the IC50 in the data set with K562 was 75000 nM; on Bcr/Abl fusion protein [1] it was above 20000 nM. In addition, the solubility in data set [2] was below 1000 µg/mL.
Regarding `O=C(O)c1ccc(C(=O)/C(=C\c2ccc(F)c([N+](=O)[O-])c2)SCc2ccccc2Cl)cc1`, the GI50 in the data set on K562 and in the data set on DU-145 was 1000 nM throughout. Moreover, the figures for the IC50 in the data set on K562 and at Bcr/Abl fusion protein [1] were 500 nM and 10000 nM, respectively. In [2], the solubility is below 1000 µg/mL.
With `O=C(O)c1ccc(C(=O)/C(=C\c2ccc(Cl)c([N+](=O)[O-])c2)SCc2ccc(Cl)cc2Cl)cc1`, the GI50 was below 1000 nM with K562 and 1000 nM in the data set on DU-145. For the same molecule, the figures for the IC50 in the data set on K562 and against Bcr/Abl fusion protein [1] were 600 nM and 2500 nM, respectively. Also, the solubility in data set [2] was below 1000 µg/mL.

For the origin of these results see ChEMBL document CHEMBL1240409, “Design, synthesis and evaluation of (E)-alpha-benzylthio chalcones as novel inhibitors of BCR-ABL kinase” (Bioorg Med Chem, 2010).
